Results taken from ChEMBL document CHEMBL1128460, “Design, synthesis, and structure-activity relationships of a new series of alpha-adrenergic agonists: spiro[(1,3-diazacyclopent-1-ene)-5,2'-(1',2',3',4'- tetrahydronaphthalene)]” (J Med Chem, 1995).
pEC50, pKi: −log10 of the molar value.

How the values were obtained:
[1] = Ratio of C20 (pithed rat) to that of EC50 (saphenous vein); assay type: functional
[2] = species: Canis familiaris; experiment: Effective concentration for the agonist in the isolated blood vessel using in vitro saphenous vein; assay type: functional; details: Canis lupus familiaris
In short: (§1)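 Vessel segments from mongrel dogs (15–25 kg) anesthetized with pentobarbital (30 mg/kg iv), mounted for isometric tension in physiological saline. Equilibrated 90 min with bath changes every 30 min, rauwolscine (10^-7 M) present throughout. Primed with KCl (100 mM), then phenylephrine (1 µM). Agonist concentration–response curves run at half-log steps, giving EC50 (µM) and Emax as % of phenylephrine maximum; mean ±SD.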

[3] = species: Canis familiaris; experiment: Maximal contractile response obtained with the agonist (expressed as a percentage of the maximal contraction to phenylephrine in the dog saphenous vein); assay type: functional, Canis lupus familiaris; in short: as §1
[4] = species: Canis familiaris; experiment: Maximal contractile response obtained with the agonist (expressed as a percentage of the maximal contraction to phenylephrine in the dog femoral artery); assay type: functional, Canis lupus familiaris; in short: as §1
[5] = biological target: T1, Adrenergic receptor alpha (Rattus norvegicus) (UniProt P15823+P23944+P43140+P22086+P19328+P22909); experiment: Alpha adrenergic activity was evaluated as maximal pressure response caused by agonist, expressed in mmHg (the maximum obtained with phenylephrine is 150 mmHg).; assay type: functional
[6] = biological target: T1, Adrenergic receptor alpha (Rattus norvegicus); experiment: Alpha adrenergic activity was evaluated as concentration (iv) which increases the arterial pressure by 20 mmHg in the pithed rat; assay type: functional, organism-based; details: Artery
[7] = Ratio of C20 obtained in the absence or presence of [C20 ( 0.1 mg of prazosin ) / C20 (control)]; assay type: functional
In short: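 Pithed rats pretreated with tertatolol (100 mg/kg), then 10 min later with prazosin (100 µg/kg). Cumulative iv agonist doses given another 10 min later at 20 s intervals. Arterial pressure recorded, C20 (dose giving +20 mmHg) determined. Ratio calculated as C20(prazosin)/C20(control); 3–6 determinations.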

[8] = Ratio of C20 obtained in the absence or presence of [C20 (1 mg of yohimbine.) / C20 (control)]; assay type: functional
In short: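 Pithed rat arterial pressure assay with tertatolol (100 mg/kg) pretreatment, then yohimbine (1 mg/kg) 10 min later. Cumulative iv agonist doses given at 20 s intervals after a further 10 min, C20 (+20 mmHg dose) obtained. Ratio expressed as C20(yohimbine)/C20(control); 3–6 determinations.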

[9] = biological target: T2, Adrenergic receptor alpha-1 (Rattus norvegicus, UniProt P15823+P23944+P43140); experiment: Displacement of [3H]prazosin from rat cortex Alpha-1 adrenergic receptor
T2 sequence (P15823 whole entry): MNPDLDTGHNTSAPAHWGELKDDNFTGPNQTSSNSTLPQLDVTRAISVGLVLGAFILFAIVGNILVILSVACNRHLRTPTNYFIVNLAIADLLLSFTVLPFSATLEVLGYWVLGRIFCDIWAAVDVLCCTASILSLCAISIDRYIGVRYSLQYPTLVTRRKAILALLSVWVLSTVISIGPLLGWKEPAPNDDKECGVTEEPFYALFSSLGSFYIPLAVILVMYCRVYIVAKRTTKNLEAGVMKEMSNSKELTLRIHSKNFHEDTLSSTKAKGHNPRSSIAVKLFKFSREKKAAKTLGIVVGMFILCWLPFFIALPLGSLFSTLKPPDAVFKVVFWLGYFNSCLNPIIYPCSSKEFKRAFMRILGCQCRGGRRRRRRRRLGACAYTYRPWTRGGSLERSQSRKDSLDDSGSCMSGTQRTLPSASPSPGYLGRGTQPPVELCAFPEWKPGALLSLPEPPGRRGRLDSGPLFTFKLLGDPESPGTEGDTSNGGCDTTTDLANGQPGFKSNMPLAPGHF
T2 sequence (P23944 whole entry): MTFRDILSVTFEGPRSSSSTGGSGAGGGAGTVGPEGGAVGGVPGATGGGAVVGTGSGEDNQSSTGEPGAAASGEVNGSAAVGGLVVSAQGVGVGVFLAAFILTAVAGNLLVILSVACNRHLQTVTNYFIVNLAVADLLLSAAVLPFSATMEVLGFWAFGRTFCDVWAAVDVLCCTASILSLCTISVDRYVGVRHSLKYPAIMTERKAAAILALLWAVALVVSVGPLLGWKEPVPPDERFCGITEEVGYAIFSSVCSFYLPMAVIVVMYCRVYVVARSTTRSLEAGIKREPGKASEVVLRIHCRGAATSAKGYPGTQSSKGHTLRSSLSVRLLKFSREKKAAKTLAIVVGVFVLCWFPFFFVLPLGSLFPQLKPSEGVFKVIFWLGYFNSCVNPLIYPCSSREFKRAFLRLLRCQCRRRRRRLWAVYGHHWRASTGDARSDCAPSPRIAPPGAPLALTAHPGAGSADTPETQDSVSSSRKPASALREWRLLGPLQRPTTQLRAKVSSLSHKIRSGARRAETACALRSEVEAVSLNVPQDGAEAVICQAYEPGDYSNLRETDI
T2 sequence (P43140 whole entry): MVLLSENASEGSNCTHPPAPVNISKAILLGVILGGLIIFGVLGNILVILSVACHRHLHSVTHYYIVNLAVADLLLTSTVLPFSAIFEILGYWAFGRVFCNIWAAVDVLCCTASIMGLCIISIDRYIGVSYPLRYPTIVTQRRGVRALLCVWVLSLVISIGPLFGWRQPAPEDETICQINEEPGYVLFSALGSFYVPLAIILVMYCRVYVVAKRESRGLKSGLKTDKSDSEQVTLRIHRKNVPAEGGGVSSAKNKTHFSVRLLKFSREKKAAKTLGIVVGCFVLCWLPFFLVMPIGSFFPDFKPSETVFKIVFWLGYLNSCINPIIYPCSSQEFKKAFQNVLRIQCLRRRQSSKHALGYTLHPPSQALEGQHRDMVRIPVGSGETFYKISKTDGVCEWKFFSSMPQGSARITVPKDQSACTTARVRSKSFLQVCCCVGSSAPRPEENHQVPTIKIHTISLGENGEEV
In short: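 Rat cortex membranes labelled with [3H]prazosin (0.3 nM), nonspecific binding with prazosin (10 µM). Nine drug concentrations spanning 3 log units, IC50 by log-probit analysis. Ki by Cheng–Prusoff using Kd from Scatchard saturation. At least three independent experiments in duplicate.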

[10] = biological target: T3, Alpha-2A adrenergic receptor (Homo sapiens, UniProt P08913); experiment: Binding affinity towards Alpha-2A adrenergic receptor in human platelets using [3H]RX-821002 as radioligand
T3 sequence (P08913 whole entry): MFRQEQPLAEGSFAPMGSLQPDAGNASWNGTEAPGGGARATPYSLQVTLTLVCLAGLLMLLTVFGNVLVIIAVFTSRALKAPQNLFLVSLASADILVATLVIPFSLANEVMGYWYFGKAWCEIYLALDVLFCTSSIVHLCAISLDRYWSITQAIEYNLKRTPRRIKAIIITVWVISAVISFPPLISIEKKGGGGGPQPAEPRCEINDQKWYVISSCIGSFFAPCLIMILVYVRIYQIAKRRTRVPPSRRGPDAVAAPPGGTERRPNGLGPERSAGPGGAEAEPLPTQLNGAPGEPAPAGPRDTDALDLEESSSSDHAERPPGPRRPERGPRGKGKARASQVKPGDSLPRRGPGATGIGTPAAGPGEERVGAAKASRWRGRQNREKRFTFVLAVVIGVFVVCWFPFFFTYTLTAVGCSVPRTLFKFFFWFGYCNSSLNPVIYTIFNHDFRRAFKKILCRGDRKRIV
In short: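 Human platelet membranes with [3H]RX821002 (1.5 nM), nonspecific binding with phentolamine (10 µM). Displacement at nine concentrations spanning 3 orders of magnitude, IC50 by log-probit analysis, converted to Ki using Scatchard Kd. ≥3 independent duplicate experiments.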

[11] = biological target: T4, Alpha-2B adrenergic receptor (Rattus norvegicus, UniProt P19328); experiment: Binding affinity towards Alpha-2B adrenergic receptor in neonatal rat lung using [3H]-RX-821002 as radioligand
T4 sequence (P19328 whole entry): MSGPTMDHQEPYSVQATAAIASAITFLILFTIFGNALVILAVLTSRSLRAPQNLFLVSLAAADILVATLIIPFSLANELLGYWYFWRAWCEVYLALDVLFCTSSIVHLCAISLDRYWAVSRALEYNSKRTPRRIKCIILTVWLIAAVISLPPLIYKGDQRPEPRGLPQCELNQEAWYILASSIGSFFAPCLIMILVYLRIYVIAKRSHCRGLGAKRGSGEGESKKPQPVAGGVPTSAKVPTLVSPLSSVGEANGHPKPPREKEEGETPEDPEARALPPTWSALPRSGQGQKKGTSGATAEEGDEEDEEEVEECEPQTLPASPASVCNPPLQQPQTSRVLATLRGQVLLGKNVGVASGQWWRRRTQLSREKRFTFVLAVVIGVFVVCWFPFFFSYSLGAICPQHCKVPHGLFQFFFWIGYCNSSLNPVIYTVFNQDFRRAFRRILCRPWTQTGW
In short: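 Neonatal rat lung membranes with [3H]RX821002 (0.5 nM), nonspecific binding with phentolamine (10 µM). Nine concentrations over 3 log units, IC50 by log-probit, Ki by Cheng–Prusoff with Scatchard-derived Kd. ≥3 independent experiments in duplicate.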

[12] = species: Canis familiaris; experiment: Effective concentration for the agonist in the isolated blood vessel using in vitro femoral artery; assay type: functional; details: Canis lupus familiaris; in short: as §1

| Structure (SMILES) | pEC50 [2] | Max [5] [mmHg] | C20 [6] [µg/kg] | Ki [9] [nM] | pKi [10] | pKi [11] | pEC50 [12] | Ratio [1] | Emax [3] | Emax [4] | Ratio [7] | Ratio [8] |
| --- | --- | --- | --- | --- | --- | --- | --- | --- | --- | --- | --- | --- |
| Cc1cc2c(cc1C)CC1(CC2)CN=CN1 (stereo not given) | 5.57 | 72 | 37 | – | – | – | – | 14 | 64 | 0 | 0.5 | 2.5 |
| COc1ccc2c(c1)CC1(CC2)CN=CN1 (stereo not given) | 5.15 | 106 | 1.5 | 16000 | – | – | – | 0.21 | 49 | 0 | 3.9 | 6.9 |
| COc1cccc2c1CCC1(CNC=N1)C2 (stereo not given) | – | – | – | – | 7.92 | 6.80 | – | – | – | – | – | – |
| Fc1cccc2c1CC1(CC2)CN=CN1 (stereo not given) | 5.64 | 131 | 4.6 | 2500 | 7.92 | 6.82 | 4.24 | – | 99 | 75 | 0.6 | 1 |
| Clc1cc(Cl)c2c(c1)CC1(CC2)CN=CN1 (stereo not given) | 5.70 | 91 | 19 | 700 | 8.52 | 7.02 | 4.68 | – | 45 | 10 | 9.5 | 3.1 |
| Cc1cc(C)c2c(c1)CC1(CC2)CN=CN1 (stereo not given) | 5.54 | 91 | 20 | – | – | – | 6.10 | 25 | 66 | 5 | 2.9 | 2.8 |
| FC(F)(F)c1ccc(Cl)c(NC2=NCCN2)c1 | 5.29 | 73 | 10 | 65800 | 5.81 | 6.75 | 5.33 | – | 81 | 22 | 33 | 2.2 |
| NC1=NC2(CCc3cccc(Cl)c3C2)CO1 (stereo not given) | 7.85 | 140 | 0.2 | 800 | 8.80 | 7.70 | 6.44 | – | 117 | 68 | 2 | 3 |
| COc1cc(C)cc2c1CCC1(CN=CN1)C2 (stereo not given) | 5.41 | 136 | 10 | 600 | – | – | 6.10 | – | 81 | 60 | 1.6 | 1 |
| COc1cccc2c1CC1(CC2)CN=CN1 (stereo not given) | 6.30 | 139 | 0.64 | 16000 | – | – | 5.14 | – | 100 | 97 | 2 | 4.6 |

Further lines, with some results ahead:

| pEC50 [2] | Max [5] [mmHg] | C20 [6] [µg/kg] | Ki [9] [nM] | pKi [10] | pKi [11] | pEC50 [12] | Structure (SMILES) | Ratio [1] | Emax [3] | Emax [4] | Ratio [7] | Ratio [8] |
| --- | --- | --- | --- | --- | --- | --- | --- | --- | --- | --- | --- | --- |
| 5.26 | 116 | 6.3 | – | – | – | – | Clc1ccc2c(c1)CC1(CC2)CN=CN1 (stereo not given) | 1.15 | 72 | 0 | 2.6 | 5.8 |
| 5.37 | 66 | 245 | – | – | – | – | CC(C)c1ccc2c(c1)CC1(CC2)CN=CN1 (stereo not given) | 57 | 53 | 0 | 2.9 | 2.9 |
| 5.06 | 105 | 42 | 29400 | – | – | – | COc1ccc2c(c1)CCC1(CN=CN1)C2 (stereo not given) | 4.77 | 60 | 3 | 2.6 | 1.5 |
| – | – | – | – | 7.06 | 5.92 | – | COc1ccc2c(c1)CCC1(CNC=N1)C2 (stereo not given) | – | – | – | – | – |
| 4.96 | 108 | 7.8 | – | – | – | – | Fc1ccc2c(c1)CC1(CC2)CN=CN1 (stereo not given) | 0.71 | 67 | 8 | 5 | 7.7 |
| 5.22 | 120 | 6.3 | – | – | – | – | Clc1ccc2c(c1)CCC1(CN=CN1)C2 (stereo not given) | 1.05 | – | 0 | 2.8 | – |
| – | – | – | – | 7.74 | 6.71 | – | COc1ccc2c(c1)CC1(CC2)CNC=N1 (stereo not given) | – | – | – | – | – |
| – | – | – | – | 7.29 | 7.00 | – | COc1cccc2c1CC1(CC2)CNC=N1 (stereo not given) | – | – | – | – | – |
